These results are taken from ChEMBL document CHEMBL1125799, “Gossypol and derivatives: a new class of aldose reductase inhibitors” (J Med Chem, 1991).

The structures appear in SMILES notation.

The Ki is a measure of affinity in units of concentration, obtained from inhibition or displacement.

Test [1] has as its target T1, Aldo-keto reductase family 1 member B1 (Homo sapiens, UniProt P15121). Description: The compound was tested for inhibitory activity against Aldose reductase from human placenta. The method, boiled down: (§1)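 Aldose reductase purified from human placenta, with NADP present throughout purification and storage, kept at –20 °C. Assay in 0.1 M sodium phosphate pH 7 with 10 mM D,L-glyceraldehyde substrate and 0.1 mM NADPH at 25 ± 1 °C. NADPH oxidation followed as A340 decrease. Initial rates corrected for the rate without aldehyde substrate. Ki derived from Dixon plots.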

The target of test [2] is T1, Aldo-keto reductase family 1 member B1. Description: The compound was tested for inhibitory activity against aldose reductase from human placenta. In a few lines: as §1

In turn, `COc1c(-c2c(C)cc3c(C(C)C)c(O)c(O)c(CO)c3c2OC)c(C)cc2c(C(C)C)c(O)c(O)c(CO)c12` registered a Ki in test [1] of 4.3 µM.
`COc1c(OC)c(C=O)c2c(OC)c(-c3c(C)cc4c(C(C)C)c(OC)c(OC)c(C=O)c4c3OC)c(C)cc2c1C(C)C` returned a Ki in test [1] of 56 µM.
Compound `Cc1cc2c(C(C)C)c(O)c(O)c3c2c(c1-c1c(C)cc2c(C(C)C)c(O)c(O)c4c2c1OC4=O)OC3=O` gave a Ki in test [2] of 0.15 µM.
As to `COc1c(-c2c(C)cc3c(C(C)C)c(O)c(O)c(C#N)c3c2OC)c(C)cc2c(C(C)C)c(O)c(O)c(C#N)c12`, the Ki in test [1] was 2.8 µM.
`COc1c(OC)c2c3c(c(-c4c(C)cc5c(C(C)C)c(OC)c(OC)c6c5c4OC6=O)c(C)cc3c1C(C)C)OC2=O` had an inhibitory constant (Ki) in test [2] of 48 µM.
As to `COc1c(-c2c(C)cc3c(C(C)C)c(O)c(O)c(C=O)c3c2OC)c(C)cc2c(C(C)C)c(O)c(O)c(C=O)c12`, the Ki in test [2] was found to be 0.31 µM.
The compound `CCC(=O)Oc1c(-c2c(C)cc3c(C(C)C)c(O)c(O)c(C#N)c3c2OC(=O)CC)c(C)cc2c(C(C)C)c(O)c(O)c(C#N)c12` returned a Ki in test [2] of 6.8 µM.
As to `Cc1cc2c(C(C)C)c(O)c(O)c(C#N)c2c(OC(=O)C(C)(C)C)c1-c1c(C)cc2c(C(C)C)c(O)c(O)c(C#N)c2c1OC(=O)C(C)(C)C`, the Ki in test [1] was found to be 2.5 µM.
On to `C/C=C/C(=O)Oc1c(-c2c(C)cc3c(C(C)C)c(O)c(O)c(C#N)c3c2OC(=O)/C=C/C)c(C)cc2c(C(C)C)c(O)c(O)c(C#N)c12`, for which, in test [1], the inhibition constant (Ki) amounted to 1.3 µM.
Consider `COc1c(OC)c(C=O)c2c(O)c(-c3c(C)cc4c(C(C)C)c(OC)c(OC)c(C=O)c4c3O)c(C)cc2c1C(C)C`, for which the Ki in test [1] came out at 9.7 µM.
`CCCCCC(=O)Oc1c(-c2c(C)cc3c(C(C)C)c(O)c(O)c(C#N)c3c2OC(=O)CCCCC)c(C)cc2c(C(C)C)c(O)c(O)c(C#N)c12` returned a Ki in test [2] of 3.1 µM.
`Cc1cc2c(C(C)C)c(O)c(O)c(/C=N/O)c2c(O)c1-c1c(C)cc2c(C(C)C)c(O)c(O)c(/C=N/O)c2c1O`: in test [1], the affinity corresponds to a Ki of 7.8 µM.
`Cc1cc2c(C(C)C)c(O)c(O)c3c2c(c1-c1c(C)cc2c(C(C)C)c(O)c(O)c4c2c1OC4=N)OC3=N` yielded a Ki in test [1] of 9.3 µM.
`CC(=O)Oc1c(-c2c(C)cc3c(C(C)C)c(O)c(O)c(C#N)c3c2OC(C)=O)c(C)cc2c(C(C)C)c(O)c(O)c(C#N)c12` came in with an inhibitory constant (Ki) in test [2] of 7.3 µM.
Still for that read-out and setting: for `CCCCC(=O)Oc1c(-c2c(C)cc3c(C(C)C)c(O)c(O)c(C#N)c3c2OC(=O)CCCC)c(C)cc2c(C(C)C)c(O)c(O)c(C#N)c12` the value was 4.7 µM; for `CCCC(=O)Oc1c(-c2c(C)cc3c(C(C)C)c(O)c(O)c(C#N)c3c2OC(=O)CCC)c(C)cc2c(C(C)C)c(O)c(O)c(C#N)c12`, 5.3 µM.
Consider `COc1c(O)c(C=O)c2c(O)c(-c3c(C)cc4c(C(C)C)c(OC)c(O)c(C=O)c4c3O)c(C)cc2c1C(C)C` [6,6'-METHOXYGOSSYPOL], for which the affinity in test [1] corresponds to a Ki of 1.5 µM.
On the same count and under the same terms, for `Cc1cc2c(C(C)C)c(O)c(O)c(C=O)c2c(O)c1-c1c(C)cc2c(C(C)C)c(O)c(O)c(C=O)c2c1O` [GOSSYPOL] the value was 0.5 µM.
